Measured values: ChEMBL document CHEMBL1158680, “Chemical constituents and biological activities of the fruit of Zanthoxylum integrifoliolum” (1999)

Experiments:
Aorta [1] = experiment: Vasorelaxation activity in rat aorta assessed as inhibition of norepinephrine-induced phasic contraction at 1 ug/ml preincubated for 15 mins relative to control; type: functional; parameters: scale not given: the % may be the effect or the level left
Method in brief: (§1)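 Rat aorta was preincubated with test sample or 0.1% DMSO vehicle at 37 °C for 15 min. Contraction was then evoked with high K+ (80 mM) or norepinephrine (3 μM). Response is expressed as percent of control contraction, mean ± SEM, n = 3.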

Aorta [2] = experiment: Vasorelaxation activity in rat aorta assessed as inhibition of norepinephrine-induced tonic contraction at 1 ug/ml preincubated for 15 mins relative to control; type: functional; parameters: scale not given: the % may be the effect or the level left; method in brief: as §1

Compound: COc1cc2nc(N3CCN(C(=O)c4ccco4)CC3)nc(N)c2cc1OC [PRAZOSIN]
- Activity (Aorta [1]): 0%
- Activity (Aorta [2]): 0%
